Laboratory results as given in ChEMBL document CHEMBL1156229, “Pharmacophore development and application toward the identification of novel, small-molecule autotaxin inhibitors” (J Med Chem, 2010).

What was measured:
Autotaxin [1] = target: T1, Autotaxin (Homo sapiens, UniProt Q13822); experiment: Inhibition of human recombinant C-terminal FLAG-tagged autotaxin expressed in baculovirus-infected Sf9 cells assessed as FS-3 hydrolysis at 0.003 uM; values are per cent of control
Autotaxin [2] = target: T1, Autotaxin; experiment: Inhibition of human recombinant C-terminal FLAG-tagged autotaxin expressed in baculovirus-infected Sf9 cells assessed as FS-3 hydrolysis at 30 uM; values are per cent of control
Autotaxin [3] = target: T1, Autotaxin; experiment: Inhibition of human recombinant C-terminal FLAG-tagged autotaxin expressed in baculovirus-infected Sf9 cells assessed as FS-3 hydrolysis at 10 uM relative to control
How it was run: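 Single-dose screen: inhibitor 10 μM final, purified recombinant human ATX 8.3 nM, FS-3 1 μM, fatty acid free BSA 30 μM in Tris pH 8 buffer (1 mM MgCl2, 1 mM CaCl2, 3 mM KCl, 140 mM NaCl), 37 °C. Fluorescence (ex 485/em 538) read every 2 min; percent activity vs vehicle after no-ATX subtraction at 1 h; mean ± SD of three wells.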

Autotaxin [4] = target: T1, Autotaxin; experiment: Inhibition of human recombinant C-terminal FLAG-tagged autotaxin expressed in baculovirus-infected Sf9 cells assessed as FS-3 hydrolysis at 0.01 uM; values are per cent of control
Autotaxin [5] = target: T1, Autotaxin; experiment: Inhibition of human recombinant C-terminal FLAG-tagged autotaxin expressed in baculovirus-infected Sf9 cells assessed as FS-3 hydrolysis at 1 uM; values are per cent of control
Autotaxin [6] = target: T1, Autotaxin; experiment: Competitive inhibition of human recombinant C-terminal FLAG-tagged autotaxin expressed in baculovirus-infected Sf9 cells assessed as FS-3 hydrolysis by Michaelis-Menten method
Autotaxin [7] = target: T1, Autotaxin; experiment: Inhibition of human recombinant C-terminal FLAG-tagged autotaxin expressed in baculovirus-infected Sf9 cells assessed as FS-3 hydrolysis at 0.03 uM; values are per cent of control
Autotaxin [8] = target: T1, Autotaxin; experiment: Inhibition of human recombinant C-terminal FLAG-tagged autotaxin expressed in baculovirus-infected Sf9 cells assessed as FS-3 hydrolysis at 0.1 uM; values are per cent of control
[9] = target: T2, Glycerophosphocholine cholinephosphodiesterase ENPP6 (Homo sapiens) (UniProt Q6UWR7); experiment: Inhibition of human recombinant C-terminal FLAG-tagged NPP6 expressed in baculovirus-infected Sf9 cells assessed as pNPPC hydrolysis at 10 uM relative to control
T2 sequence (whole entry): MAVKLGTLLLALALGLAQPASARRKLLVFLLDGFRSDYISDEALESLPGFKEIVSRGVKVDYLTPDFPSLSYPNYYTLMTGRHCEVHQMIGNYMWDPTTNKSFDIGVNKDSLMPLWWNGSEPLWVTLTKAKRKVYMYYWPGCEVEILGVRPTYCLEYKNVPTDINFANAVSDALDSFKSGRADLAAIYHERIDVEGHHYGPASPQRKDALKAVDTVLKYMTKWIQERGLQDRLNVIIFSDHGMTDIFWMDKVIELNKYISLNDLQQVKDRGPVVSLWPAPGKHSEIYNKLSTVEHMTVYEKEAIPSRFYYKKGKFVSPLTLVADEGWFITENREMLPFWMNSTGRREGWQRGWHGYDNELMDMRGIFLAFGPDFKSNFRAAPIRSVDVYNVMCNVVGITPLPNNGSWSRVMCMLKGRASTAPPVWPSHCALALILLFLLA
How it was run: (§1)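 Purified Sf9-expressed FLAG-tagged enzyme 8.3 nM with inhibitor 10 μM final. NPP6: pNPPC 10 μM in 100 mM Tris-HCl, 500 mM NaCl, 0.05% Triton X-100, pH 9. NPP7: pNPPC 500 μM in 50 mM Tris HCl, 150 mM NaCl, 10 mM sodium taurocholate, pH 8. 37 °C, A405 every 2 min; percent activity vs vehicle at 1 h after no-enzyme subtraction; three wells.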

Autotaxin [10] = target: T1, Autotaxin; experiment: Inhibition of human recombinant C-terminal FLAG-tagged autotaxin expressed in baculovirus-infected Sf9 cells assessed as FS-3 hydrolysis at 10 uM; values are per cent of control
Autotaxin [11] = target: T1, Autotaxin; experiment: Inhibition of human recombinant C-terminal FLAG-tagged autotaxin expressed in baculovirus-infected Sf9 cells assessed as FS-3 hydrolysis
How it was run: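 Dose response: final inhibitor 30, 10, 3, 1, 0.3, 0.1, 0.03 μM, plus 0.01 and 0.003 μM for some compounds; purified human ATX 8.3 nM, 1 μM FS-3, 30 μM fatty acid free BSA, Tris pH 8 buffer, 37 °C. Fluorescence ex 485/em 538 every 2 min; percent activity vs vehicle at 1 h after no-ATX background subtraction; mean of three wells.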

Autotaxin [12] = target: T1, Autotaxin; experiment: Inhibition of human recombinant C-terminal FLAG-tagged autotaxin expressed in baculovirus-infected Sf9 cells assessed as FS-3 hydrolysis at 3 uM; values are per cent of control
Autotaxin [13] = target: T1, Autotaxin; experiment: Inhibition of human recombinant C-terminal FLAG-tagged autotaxin expressed in baculovirus-infected Sf9 cells assessed as FS-3 hydrolysis at 0.3 uM; values are per cent of control
[14] = target: T3, Ectonucleotide pyrophosphatase/phosphodiesterase family member 7 (Homo sapiens) (UniProt Q6UWV6); experiment: Inhibition of human recombinant C-terminal FLAG-tagged NPP7 expressed in baculovirus-infected Sf9 cells assessed as pNPPC hydrolysis at 10 uM relative to control
T3 sequence (whole entry): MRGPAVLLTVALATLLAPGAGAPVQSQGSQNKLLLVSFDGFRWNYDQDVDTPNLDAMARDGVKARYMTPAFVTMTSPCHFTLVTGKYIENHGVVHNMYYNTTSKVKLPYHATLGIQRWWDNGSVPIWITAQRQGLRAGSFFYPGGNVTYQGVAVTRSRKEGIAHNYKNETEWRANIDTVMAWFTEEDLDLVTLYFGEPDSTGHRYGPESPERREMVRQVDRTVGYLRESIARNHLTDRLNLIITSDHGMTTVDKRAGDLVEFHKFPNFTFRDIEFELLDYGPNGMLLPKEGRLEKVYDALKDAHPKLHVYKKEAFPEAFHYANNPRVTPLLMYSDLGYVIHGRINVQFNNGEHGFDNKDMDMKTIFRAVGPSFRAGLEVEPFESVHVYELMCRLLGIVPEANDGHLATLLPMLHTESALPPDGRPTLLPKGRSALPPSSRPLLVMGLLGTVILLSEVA
How it was run: as §1

Autotaxin [15] = target: T1, Autotaxin; experiment: Noncompetitive inhibition of human recombinant C-terminal FLAG-tagged autotaxin expressed in baculovirus-infected Sf9 cells assessed as FS-3 hydrolysis by Michaelis-Menten method

Row | Structure (SMILES) | residual activity (Autotaxin [1]) [%] | residual activity (Autotaxin [2]) [%] | inhibition (Autotaxin [3]) [%] | residual activity (Autotaxin [4]) [%] | residual activity (Autotaxin [5]) [%] | Ki (Autotaxin [6]) [nM] | residual activity (Autotaxin [7]) [%] | residual activity (Autotaxin [8]) [%] | inhibition [9] [%] | residual activity (Autotaxin [10]) [%] | IC50 (Autotaxin [11]) [nM] | residual activity (Autotaxin [12]) [%] | residual activity (Autotaxin [13]) [%] | inhibition [14] [%] | Ki (Autotaxin [15]) [nM]
1 | COc1cc(-c2ccc(/N=N/c3c(S(=O)(=O)O)cc4cc(S(=O)(=O)O)cc(N)c4c3O)c(OC)c2)ccc1/N=N/c1c(S(=O)(=O)O)cc2cc(S(=O)(=O)O)cc(N)c2c1O | 97.5 | 2.68 | 93 | 93.9 | 26 | 271 | 86.2 | 72 | -3 | 6 | 372 | 14.1 | 52.9 | -1 | 
2 | Cc1cc(-c2ccc(/N=N/c3ccc4c(S(=O)(=O)O)cc(S(=O)(=O)O)c(N)c4c3O)c(C)c2)ccc1/N=N/c1ccc2c(S(=O)(=O)O)cc(S(=O)(=O)O)c(N)c2c1O [EVANS BLUE] | 95.8 | 13.3 | 64 | 96 | 47.9 | 824 | 89.6 | 82.3 | -2 | 26.2 | 922 | 35.8 | 60.9 | -2 | 
3 | Nc1c(/N=N/c2ccc(-c3ccc(/N=N/c4cc(S(=O)(=O)O)c5ccccc5c4N)cc3)cc2)cc(S(=O)(=O)O)c2ccccc12 [CONGO RED] | 99.9 | 5.29 | 82 | 99.8 | 54.9 |  | 94.6 | 91.2 | -3 | 14.6 | 1310 | 36.7 | 77.3 | 2 | 1890
